Assay results of several laboratories.
Lines come from different studies, so protocols differ.
Target: Tyrosine-protein kinase Lyn (LYN, Homo sapiens, UniProt P07948)

CC(C)(O)c1cncc(-c2nc3ccc(F)cc3n2C2CC2)c1 has a remaining binding of 100% (cell-free assay, competition with immobilised ligand; 1 µM).
CNC(=O)c1cc(Oc2ccc(NC(=O)Nc3ccc(Cl)c(C(F)(F)F)c3)cc2)ccn1 gave an inhibition of 10% (enzyme activity, inhibitor; 0.3 µM).
With O=C1c2ccccc2-c2n[nH]c3cccc1c23 the activity vs control was 97% (enzyme activity, inhibitor; 0.5 µM).
For CNCc1ccc(-c2cc(-c3nc(-c4ccc(S(=O)(=O)C(C)C)cc4)cnc3N)on2)cc1, the inhibition was 13% (enzyme activity, inhibitor; 0.4 µM).
O=C(Nc1cnn(-c2csc(C(=O)NC3COC3)c2)c1)Nc1ccccc1Cl has a remaining activity of 96.8% (enzyme activity, inhibitor; 5 µM).
With O=C1NC(=O)c2cc(Nc3ccc(F)cc3)c(Nc3ccc(F)cc3)cc21 the remaining signal was 98.7% (cell-free assay, inhibitor; 0.5 µM).
The ΔTm of Cn1c2c(c3ccc(Cl)c(Cl)c31)C(C#N)C1(CCNCC1)NC2=O (racemic) is reported as 0.2 °C (thermal stability, DSF; 10 µM).
For N#CC1(c2ccccn2)CCN(Cc2cc(C(=O)N3CCCC3)c(=O)n3ccccc23)CC1, the remaining binding was 99% (cell-free assay, competition with immobilised ligand; 1 µM).
Cn1c2c(Cl)c(Cl)ccc2c2cc[nH]c(=O)c21 has a ΔTm of 0 °C (thermal stability, DSF; 10 µM).
CNc1cccc2cc(C(=O)Nc3ccc(C(=O)O)cc3)c(=O)[nH]c12 has an inhibition of -4.6% (enzyme activity, inhibitor; 10 µM).
With c1nc2c(Nc3ccc4c(c3)OCCO4)nc(Nc3ccc4c(c3)OCCO4)nc2[nH]1 the activity vs control was 32% (enzyme activity, inhibitor; 10 µM).
CN(C)C(=O)Cn1cc(-c2nc(C3(c4ccc(-c5cnc(N)nc5)cc4)CC3)no2)cn1 has a remaining binding of 79% (cell-free assay, competition with immobilised ligand; 1 µM).
Cn1c2c(c3ccc(Cl)c(Cl)c31)C(C#N)C(C)(C)NC2=O (stereo not drawn) has a ΔTm of 0.1 °C (thermal stability, DSF; 10 µM).
The remaining binding of O=C(NS(=O)(=O)c1ccc(NCC2CCOCC2)c([N+](=O)[O-])c1)c1ccc(N2CCN(Cc3ccc(C(F)(F)F)cc3-c3ccc(Cl)cc3)CC2)cc1Oc1cnc2[nH]ccc2c1 is reported as 99% (cell-free assay, competition with immobilised ligand; 1 µM).
The remaining signal of COc1cc2c(N3CCN(C(=O)Nc4ccc(OC(C)C)cc4)CC3)ncnc2cc1OCCCN1CCCCC1 is reported as 95.6% (cell-free assay; 0.5 µM).
CCN(CC)c1ccc(C2=NNC(=O)CC2C)cc1[N+](=O)[O-] (stereo not drawn) has a remaining activity of 114% (enzyme activity, inhibitor; 10 µM).
For O=c1c2ccccc2[nH]c(=S)n1CCN1CCC(=C(c2ccc(F)cc2)c2ccc(F)cc2)CC1, the remaining activity was 108% (enzyme activity, inhibitor; 0.5 µM).
With CCCOc1ccc(OC)c(F)c1C(=O)c1ccc(C(=O)N[C@@H]2CNC[C@H]2NC(=O)c2ccc3[nH]ncc3c2)cc1 the remaining activity was 39% (enzyme activity, inhibitor; 10 µM).
